Measured values reported in ChEMBL document CHEMBL1165965, “Synthesis and structure-activity relationships of 1,2,3,4-tetrahydropyrido[2,3-b]pyrazines as potent and selective inhibitors of the anaplastic lymphoma kinase” (Bioorg Med Chem, 2010).

Tests used:
[1] = molecular target: T1, Inhibitor of nuclear factor kappa-B kinase subunit beta (Homo sapiens) (UniProt O14920); test: Inhibition of IKK-beta at 1 uM
T1 sequence (whole entry): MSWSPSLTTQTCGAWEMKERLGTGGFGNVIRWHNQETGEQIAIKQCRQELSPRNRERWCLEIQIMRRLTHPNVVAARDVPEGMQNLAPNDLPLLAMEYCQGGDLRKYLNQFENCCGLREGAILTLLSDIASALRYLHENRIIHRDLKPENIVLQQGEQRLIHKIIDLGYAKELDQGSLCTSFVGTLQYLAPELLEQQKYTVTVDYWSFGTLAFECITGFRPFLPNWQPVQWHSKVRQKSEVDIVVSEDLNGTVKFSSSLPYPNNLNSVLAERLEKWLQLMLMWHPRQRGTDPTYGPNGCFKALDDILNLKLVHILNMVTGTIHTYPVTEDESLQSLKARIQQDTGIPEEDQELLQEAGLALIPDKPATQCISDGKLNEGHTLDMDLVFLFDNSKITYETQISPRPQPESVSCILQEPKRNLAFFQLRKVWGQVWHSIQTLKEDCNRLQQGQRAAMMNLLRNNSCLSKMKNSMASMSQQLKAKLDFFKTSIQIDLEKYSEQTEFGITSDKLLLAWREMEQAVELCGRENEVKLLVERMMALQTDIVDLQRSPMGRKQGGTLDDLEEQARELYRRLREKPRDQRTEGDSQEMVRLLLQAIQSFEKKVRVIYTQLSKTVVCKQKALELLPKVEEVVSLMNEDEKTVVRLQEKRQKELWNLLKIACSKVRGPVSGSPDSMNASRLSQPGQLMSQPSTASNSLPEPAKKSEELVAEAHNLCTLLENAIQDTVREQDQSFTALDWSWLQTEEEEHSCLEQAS

[2] = molecular target: T2, Phosphorylase b kinase gamma catalytic chain, liver/testis isoform (Homo sapiens) (UniProt P15735); test: Inhibition of PHKG2 at 1 uM
T2 sequence (whole entry): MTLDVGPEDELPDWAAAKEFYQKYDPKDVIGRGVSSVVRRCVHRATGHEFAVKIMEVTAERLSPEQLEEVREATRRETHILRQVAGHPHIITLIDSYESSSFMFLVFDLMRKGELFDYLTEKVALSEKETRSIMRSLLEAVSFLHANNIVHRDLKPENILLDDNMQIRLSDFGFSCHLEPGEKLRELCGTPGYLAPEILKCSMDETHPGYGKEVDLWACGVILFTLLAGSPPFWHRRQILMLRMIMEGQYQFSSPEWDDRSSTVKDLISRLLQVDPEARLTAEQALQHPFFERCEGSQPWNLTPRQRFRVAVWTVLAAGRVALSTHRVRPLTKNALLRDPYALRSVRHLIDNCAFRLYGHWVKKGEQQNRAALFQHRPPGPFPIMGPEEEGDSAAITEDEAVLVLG

[3] = molecular target: SRSF protein kinase 1 (Homo sapiens) (UniProt Q96SB4); test: Inhibition of SRPK1 at 1 uM
Chain of SRSF protein kinase 1 (Homo sapiens) (Q96SB4 whole entry): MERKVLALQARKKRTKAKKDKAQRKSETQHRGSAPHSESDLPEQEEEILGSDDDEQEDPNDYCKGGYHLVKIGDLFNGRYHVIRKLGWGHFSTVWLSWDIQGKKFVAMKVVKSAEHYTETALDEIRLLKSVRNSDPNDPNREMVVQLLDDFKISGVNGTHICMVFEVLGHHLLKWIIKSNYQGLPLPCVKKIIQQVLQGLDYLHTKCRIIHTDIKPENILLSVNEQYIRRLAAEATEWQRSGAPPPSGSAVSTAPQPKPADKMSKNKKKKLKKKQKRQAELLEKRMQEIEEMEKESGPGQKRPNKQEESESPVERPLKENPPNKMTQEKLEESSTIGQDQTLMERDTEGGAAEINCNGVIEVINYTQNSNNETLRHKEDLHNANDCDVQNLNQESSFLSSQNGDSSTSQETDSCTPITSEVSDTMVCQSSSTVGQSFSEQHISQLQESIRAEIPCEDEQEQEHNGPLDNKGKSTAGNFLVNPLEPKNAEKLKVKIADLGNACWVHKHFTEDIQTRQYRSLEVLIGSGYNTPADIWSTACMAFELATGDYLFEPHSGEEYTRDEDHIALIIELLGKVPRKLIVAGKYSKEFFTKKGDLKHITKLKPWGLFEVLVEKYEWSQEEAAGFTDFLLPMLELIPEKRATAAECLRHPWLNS

[4] = system: Tyrosine-protein kinase ABL1 (Homo sapiens), P00519 [E255K]; test: Inhibition of ABL1 E255K mutant at 1 uM
Chain of Tyrosine-protein kinase ABL1 (Homo sapiens), P00519 [E255K] (P00519 whole entry E255K): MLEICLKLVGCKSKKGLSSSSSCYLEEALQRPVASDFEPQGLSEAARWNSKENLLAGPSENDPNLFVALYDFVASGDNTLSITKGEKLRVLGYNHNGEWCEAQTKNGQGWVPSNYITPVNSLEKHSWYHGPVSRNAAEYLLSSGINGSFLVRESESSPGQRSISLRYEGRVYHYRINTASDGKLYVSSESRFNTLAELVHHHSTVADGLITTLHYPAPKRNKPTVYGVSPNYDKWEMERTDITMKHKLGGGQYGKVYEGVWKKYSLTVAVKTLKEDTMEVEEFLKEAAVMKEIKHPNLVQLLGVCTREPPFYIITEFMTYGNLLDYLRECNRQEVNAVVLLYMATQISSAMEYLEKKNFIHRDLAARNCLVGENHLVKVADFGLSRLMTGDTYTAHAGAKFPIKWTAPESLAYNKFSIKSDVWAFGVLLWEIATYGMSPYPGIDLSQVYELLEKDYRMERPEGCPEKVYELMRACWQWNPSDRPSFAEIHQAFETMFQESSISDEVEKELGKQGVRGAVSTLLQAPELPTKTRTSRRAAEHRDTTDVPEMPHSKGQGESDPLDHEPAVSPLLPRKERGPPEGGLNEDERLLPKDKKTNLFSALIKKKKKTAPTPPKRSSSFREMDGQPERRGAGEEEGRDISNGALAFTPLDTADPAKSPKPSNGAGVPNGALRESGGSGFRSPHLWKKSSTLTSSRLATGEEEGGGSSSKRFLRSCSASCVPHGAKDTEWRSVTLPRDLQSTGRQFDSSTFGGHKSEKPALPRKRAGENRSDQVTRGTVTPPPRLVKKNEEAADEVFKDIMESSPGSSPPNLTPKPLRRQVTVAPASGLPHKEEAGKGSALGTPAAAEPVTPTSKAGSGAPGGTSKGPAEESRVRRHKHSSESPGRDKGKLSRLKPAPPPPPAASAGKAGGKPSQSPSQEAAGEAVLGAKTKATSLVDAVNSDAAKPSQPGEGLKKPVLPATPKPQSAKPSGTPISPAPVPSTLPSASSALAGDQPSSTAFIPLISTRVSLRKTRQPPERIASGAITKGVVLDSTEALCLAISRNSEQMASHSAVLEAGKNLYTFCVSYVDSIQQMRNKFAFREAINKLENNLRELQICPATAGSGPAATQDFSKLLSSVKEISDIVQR
Outline: (§1)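 Ambit KINOMEscan screen at a single concentration across a 250–400 kinase panel, recorded as percent inhibition. Selectivity was expressed as S(90), the fraction of kinases inhibited >90%.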

[5] = molecular target: T3, Activin receptor type-1 (Homo sapiens) (UniProt Q04771); test: Inhibition of ACVR1 at 1 uM; outline: as §1
T3 sequence (whole entry): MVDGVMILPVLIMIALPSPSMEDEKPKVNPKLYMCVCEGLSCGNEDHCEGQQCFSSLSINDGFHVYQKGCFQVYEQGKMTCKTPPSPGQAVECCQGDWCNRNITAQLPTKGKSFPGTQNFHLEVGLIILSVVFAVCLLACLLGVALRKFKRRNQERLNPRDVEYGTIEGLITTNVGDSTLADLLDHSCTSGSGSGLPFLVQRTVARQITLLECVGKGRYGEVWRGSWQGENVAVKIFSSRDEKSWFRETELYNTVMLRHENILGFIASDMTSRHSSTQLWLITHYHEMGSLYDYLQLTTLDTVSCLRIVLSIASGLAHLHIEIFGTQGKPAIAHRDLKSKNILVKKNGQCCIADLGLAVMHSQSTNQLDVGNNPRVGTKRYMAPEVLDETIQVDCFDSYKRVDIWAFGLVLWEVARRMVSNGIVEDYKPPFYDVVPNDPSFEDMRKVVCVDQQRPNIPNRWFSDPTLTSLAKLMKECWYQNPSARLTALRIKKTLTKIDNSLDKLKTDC

[6] = molecular target: T4, Atypical kinase COQ8B, mitochondrial (Homo sapiens) (UniProt Q96D53); test: Inhibition of ADCK4 at 1 uM; outline: as §1
T4 sequence (whole entry): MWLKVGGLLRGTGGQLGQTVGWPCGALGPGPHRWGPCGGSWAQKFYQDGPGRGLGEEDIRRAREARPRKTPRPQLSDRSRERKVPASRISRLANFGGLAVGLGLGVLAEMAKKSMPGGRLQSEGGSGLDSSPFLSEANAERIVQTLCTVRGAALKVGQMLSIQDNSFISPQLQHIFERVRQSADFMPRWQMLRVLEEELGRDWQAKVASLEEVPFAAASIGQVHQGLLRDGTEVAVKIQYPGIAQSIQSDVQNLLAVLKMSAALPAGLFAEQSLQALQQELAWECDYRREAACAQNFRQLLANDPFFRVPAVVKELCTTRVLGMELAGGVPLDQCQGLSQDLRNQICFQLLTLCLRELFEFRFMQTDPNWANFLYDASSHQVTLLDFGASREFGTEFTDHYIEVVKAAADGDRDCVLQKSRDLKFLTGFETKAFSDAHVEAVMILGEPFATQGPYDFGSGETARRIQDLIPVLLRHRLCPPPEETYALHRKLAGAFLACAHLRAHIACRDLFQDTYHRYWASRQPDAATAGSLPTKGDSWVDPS

[7] = molecular target: Cyclin-dependent kinase 7 (Homo sapiens) (UniProt P50613); test: Inhibition of CDK7 at 1 uM
Chain of Cyclin-dependent kinase 7 (Homo sapiens) (P50613 whole entry): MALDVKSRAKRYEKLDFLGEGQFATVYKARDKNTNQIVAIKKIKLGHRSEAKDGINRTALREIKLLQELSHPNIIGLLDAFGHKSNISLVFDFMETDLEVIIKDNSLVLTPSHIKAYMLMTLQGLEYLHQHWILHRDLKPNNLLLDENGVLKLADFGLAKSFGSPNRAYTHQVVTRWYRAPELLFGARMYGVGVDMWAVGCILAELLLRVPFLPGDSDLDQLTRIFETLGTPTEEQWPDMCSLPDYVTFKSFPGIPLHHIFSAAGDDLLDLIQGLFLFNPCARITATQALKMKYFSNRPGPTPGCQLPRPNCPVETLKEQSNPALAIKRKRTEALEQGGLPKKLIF

[8] = molecular target: Cyclin-dependent kinase 8 (Homo sapiens) (UniProt P49336); test: Inhibition of CDK8 at 1 uM
[9] = molecular target: Dual specificity protein kinase CLK3 (Homo sapiens) (UniProt P49761); test: Inhibition of CLK3 at 1 uM
Chain of Dual specificity protein kinase CLK3 (Homo sapiens) (P49761 whole entry, looked up): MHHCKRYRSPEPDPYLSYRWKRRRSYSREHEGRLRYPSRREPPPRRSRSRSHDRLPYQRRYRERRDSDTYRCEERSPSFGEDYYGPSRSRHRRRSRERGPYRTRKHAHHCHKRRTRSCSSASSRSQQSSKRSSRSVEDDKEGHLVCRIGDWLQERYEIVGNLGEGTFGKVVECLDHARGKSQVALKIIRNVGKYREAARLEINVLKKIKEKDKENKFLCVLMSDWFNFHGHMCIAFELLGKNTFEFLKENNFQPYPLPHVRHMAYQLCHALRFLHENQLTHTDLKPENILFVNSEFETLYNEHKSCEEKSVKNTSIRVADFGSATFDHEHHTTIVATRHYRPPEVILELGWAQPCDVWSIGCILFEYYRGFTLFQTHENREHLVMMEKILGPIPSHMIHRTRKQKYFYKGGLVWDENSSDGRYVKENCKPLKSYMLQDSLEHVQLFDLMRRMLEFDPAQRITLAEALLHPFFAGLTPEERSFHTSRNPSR
Outline: (§2)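 Single-concentration screen using Ambit Bioscience KINOMEscan technology across a panel of 250–400 kinases. Per-kinase inhibition from this screen was summarized as S(90), the fraction of kinases inhibited by more than 90%.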

[10] = molecular target: Ephrin type-A receptor 7 (Homo sapiens) (UniProt Q15375); test: Inhibition of EPHA7 at 1 uM; outline: as §2
Chain of Ephrin type-A receptor 7 (Homo sapiens) (Q15375 28-998 limits assumed): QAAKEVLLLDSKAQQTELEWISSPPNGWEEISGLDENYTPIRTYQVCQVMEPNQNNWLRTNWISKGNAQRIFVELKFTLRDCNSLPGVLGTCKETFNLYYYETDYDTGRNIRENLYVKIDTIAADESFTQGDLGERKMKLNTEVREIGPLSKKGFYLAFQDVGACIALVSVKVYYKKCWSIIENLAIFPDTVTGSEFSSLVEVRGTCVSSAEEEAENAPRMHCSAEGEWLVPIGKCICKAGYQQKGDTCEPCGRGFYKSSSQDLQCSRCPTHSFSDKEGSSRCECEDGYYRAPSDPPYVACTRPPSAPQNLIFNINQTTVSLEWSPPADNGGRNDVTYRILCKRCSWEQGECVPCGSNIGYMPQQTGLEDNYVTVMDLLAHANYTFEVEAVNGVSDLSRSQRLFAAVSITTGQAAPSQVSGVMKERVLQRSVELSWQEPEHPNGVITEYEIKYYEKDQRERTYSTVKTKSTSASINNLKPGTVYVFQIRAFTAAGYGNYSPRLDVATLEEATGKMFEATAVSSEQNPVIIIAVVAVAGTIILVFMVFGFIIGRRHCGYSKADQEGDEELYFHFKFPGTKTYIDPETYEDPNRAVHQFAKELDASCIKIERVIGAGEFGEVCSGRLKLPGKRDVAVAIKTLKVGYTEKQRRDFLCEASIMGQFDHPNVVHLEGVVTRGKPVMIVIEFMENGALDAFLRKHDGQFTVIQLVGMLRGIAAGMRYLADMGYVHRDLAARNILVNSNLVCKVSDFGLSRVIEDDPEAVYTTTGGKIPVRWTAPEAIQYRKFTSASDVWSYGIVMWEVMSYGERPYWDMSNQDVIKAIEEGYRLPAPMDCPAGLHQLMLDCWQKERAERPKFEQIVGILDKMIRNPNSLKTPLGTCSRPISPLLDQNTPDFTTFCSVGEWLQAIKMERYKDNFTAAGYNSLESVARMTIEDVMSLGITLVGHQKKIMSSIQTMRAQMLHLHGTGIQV

[11] = molecular target: Mitogen-activated protein kinase 6 (Homo sapiens) (UniProt Q16659); test: Inhibition of ERK3 at 1 uM
Chain of Mitogen-activated protein kinase 6 (Homo sapiens) (Q16659 whole entry): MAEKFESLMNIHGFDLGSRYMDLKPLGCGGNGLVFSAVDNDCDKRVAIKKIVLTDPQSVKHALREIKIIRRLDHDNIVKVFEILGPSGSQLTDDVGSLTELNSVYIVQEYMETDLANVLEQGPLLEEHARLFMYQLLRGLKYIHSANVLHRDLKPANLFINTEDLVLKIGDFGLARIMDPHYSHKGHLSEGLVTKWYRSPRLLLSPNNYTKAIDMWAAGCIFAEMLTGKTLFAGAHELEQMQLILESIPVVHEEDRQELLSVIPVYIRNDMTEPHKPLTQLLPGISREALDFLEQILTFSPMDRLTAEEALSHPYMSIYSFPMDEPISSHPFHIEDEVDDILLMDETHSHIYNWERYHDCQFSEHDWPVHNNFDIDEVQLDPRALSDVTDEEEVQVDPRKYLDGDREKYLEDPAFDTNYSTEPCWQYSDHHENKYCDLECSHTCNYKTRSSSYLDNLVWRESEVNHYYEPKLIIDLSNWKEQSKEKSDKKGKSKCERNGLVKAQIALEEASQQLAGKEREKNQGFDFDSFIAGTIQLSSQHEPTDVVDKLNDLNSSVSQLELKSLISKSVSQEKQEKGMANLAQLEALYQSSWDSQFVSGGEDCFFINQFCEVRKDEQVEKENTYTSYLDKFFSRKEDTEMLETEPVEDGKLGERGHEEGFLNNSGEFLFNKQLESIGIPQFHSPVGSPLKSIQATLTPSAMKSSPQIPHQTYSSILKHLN

[12] = molecular target: Tyrosine-protein kinase Fer (Homo sapiens) (UniProt P16591); test: Inhibition of FER at 1 uM; outline: as §2
[13] = molecular target: Glycogen synthase kinase-3 alpha (Homo sapiens) (UniProt P49840); test: Inhibition of GSK3A at 1 uM
Chain of Glycogen synthase kinase-3 alpha (Homo sapiens) (P49840 2-483 limits assumed): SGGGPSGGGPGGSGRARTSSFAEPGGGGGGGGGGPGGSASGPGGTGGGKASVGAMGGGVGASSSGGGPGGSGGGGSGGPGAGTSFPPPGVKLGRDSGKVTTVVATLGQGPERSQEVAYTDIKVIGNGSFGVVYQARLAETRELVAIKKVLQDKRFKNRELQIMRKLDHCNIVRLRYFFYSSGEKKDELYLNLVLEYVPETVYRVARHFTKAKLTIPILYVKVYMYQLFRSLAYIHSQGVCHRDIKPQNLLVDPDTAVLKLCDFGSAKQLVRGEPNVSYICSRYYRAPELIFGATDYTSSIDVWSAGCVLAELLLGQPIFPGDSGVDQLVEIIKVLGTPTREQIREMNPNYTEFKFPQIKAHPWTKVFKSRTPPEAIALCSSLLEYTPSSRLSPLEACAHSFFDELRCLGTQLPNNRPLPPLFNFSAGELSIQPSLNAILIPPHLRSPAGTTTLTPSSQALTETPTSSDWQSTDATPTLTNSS
Outline: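 Single-concentration screen on the Ambit KINOMEscan platform, run against a panel of 250–400 kinases. Per-kinase inhibition was also summarized as S(90), the fraction of kinases inhibited by more than 90%.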

| inhibition [1] | inhibition [2] | inhibition [3] | inhibition [4] | inhibition [5] | inhibition [6] | inhibition [7] | inhibition [8] | inhibition [9] | inhibition [10] | inhibition [11] | inhibition [12] | inhibition [13] | SMILES |
| --- | --- | --- | --- | --- | --- | --- | --- | --- | --- | --- | --- | --- | --- |
| < 50% | < 50% | < 50% | < 50% | < 50% | < 50% | < 50% | < 50% | < 50% | < 50% | < 50% | < 50% | < 50% | CN1CCN(c2ccc(-c3cnc4c(c3)N(Cc3cc(F)ccc3F)CCN4)cn2)CC1 |
|  | < 50% | < 50% | < 50% | < 50% | < 50% |  |  | < 50% | < 50% |  | < 50% | < 50% | O=C(c1ccc(-c2cnc3c(c2)N(Cc2cc(Cl)ccc2C(F)(F)F)CCN3)cc1)N1CCC(N2CCCC2)CC1 |
|  | < 50% | < 50% | < 50% | < 50% | < 50% |  |  | < 50% | < 50% |  | < 50% | < 50% | O=C(c1ccc(-c2cnc3c(c2)N(Cc2cc(Cl)ccc2C(F)(F)F)CCN3)cc1)N1CCCCC1 |
| < 50% | < 50% | < 50% | 70% | < 50% | < 50% | < 50% | < 50% | < 50% | < 50% | < 50% | < 50% | < 50% | CN1CCN(c2ccc(-c3cnc4c(c3)N(Cc3c(F)ccc(F)c3Cl)CCN4)cn2)CC1 |
|  | < 50% | < 50% | < 50% | < 50% | < 50% |  |  | < 50% | < 50% |  | < 50% | < 50% | COC1CCN(C(=O)c2ccc(-c3cnc4c(c3)N(Cc3cc(Cl)ccc3C(F)(F)F)CCN4)cc2)CC1 |
|  | < 50% | < 50% | < 50% | < 50% | < 50% |  |  | < 50% | < 50% |  | < 50% | < 50% | O=C(O)c1ccc(-c2cnc3c(c2)N(Cc2cc(Cl)ccc2C(F)(F)F)CCN3)cc1 |
| < 50% | < 50% | < 50% | < 50% | < 50% | < 50% | < 50% | < 50% | < 50% | < 50% | < 50% | < 50% | < 50% | CC(=O)N1CCN(c2cc(-c3cnc4c(c3)N(Cc3cc(Cl)ccc3C(F)(F)F)CCN4)ccn2)CC1 |
| < 50% | < 50% | < 50% | < 50% | < 50% | < 50% | < 50% | < 50% | < 50% | < 50% | < 50% | 97% | < 50% | FC(F)(F)c1ccc(Cl)cc1CN1CCNc2ncc(-c3ccnc(N4CCNCC4)c3)cc21 |
| < 50% | < 50% | < 50% | < 50% | < 50% | < 50% | < 50% | < 50% | < 50% | < 50% | < 50% | < 50% | < 50% | CN1CCN(c2ccc(-c3cnc4c(c3)N(Cc3cc(Cl)ccc3C(F)(F)F)CCN4)cn2)CC1 |
| < 50% | < 50% | < 50% | < 50% | < 50% | < 50% | < 50% | < 50% | < 50% | < 50% | < 50% | < 50% | < 50% | CN1CCN(c2ccc(-c3cnc4c(c3)N(Cc3cc(Cl)ccc3Cl)CCN4)cn2)CC1 |
